High-throughput results: PubChem BioAssay, several laboratories
Dynein transport: blocks dynein driven cargo transport along microtubules. 3617.4 mouse cells, GR-EGFP nuclear translocation imaging; test concentration mostly 20 µM; stimulated with dexamethasone, 1 µM; hits give low values. AID 1381. z-score, hits read low. actives 0.47% (n = 220,000);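 active means plate z-score of nuclear minus cytoplasmic receptor signal below a set negative limit, without overly bright fluorescence or cell loss, cut at about -3.5 in these data, passing the limit was not always enough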;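 further: z-score of nuclear minus cytoplasmic ring GR-EGFP intensity difference per well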
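Schedule: 48 h induction, then 1 h compound, then 30 min agonist, 37 °C. Buffer or medium: tetracycline-free induction medium containing charcoal-stripped FBS. Reagent: 1.0 µM final dexamethasone stimulus. Evaluation: nuclear versus cytoplasmic GR-EGFP signal, averaged per well. Signal: high-content fluorescence imaging after fixation.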
INS promoter inh: TRM-6 insulin promoter activity inhibition | TRM-6 cells, insulin promoter-eGFP reporter, imaging; reporter expression induced with tamoxifen | inhibition, % at 2 µM | actives 0.9% (n = 130,000);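 active means inhibition above the mean plus 3 SD, with well images judged a real hit on visual review, cut at about 60% in these data, passing the limit was not always enough; inconclusive means inhibition over the cutoff but images rejected on review; inactive means inhibition not above the cutoff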
Autophagy mod: alters autophagy in cells; MEF GFP-LC3 puncta imaging; test concentration mostly 10 µM; calls only at 10 µM (by protocol); actives 0.98% (n = 190,000);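 active means percentage of spot-positive cells more than 3 SD above its plate mean, without a fluorescence outlier flag or 80% toxicity; inconclusive means no clear call, values can overlap the other calls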;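 further: spot-positive cell cutoff set from DMSO-treated cells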
Insulin prom up: MIN6 insulin promoter up-regulation. MIN6 insulin promoter-GFP reporter, high-content imaging; hits give high values. z-score at 5 µM. actives 0.3% (n = 190,000). AID 1625;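 active means z-score above 3 at 5 µM with at least 500 cells counted in the well; inconclusive means wells under 500 cells, flagged as cytotoxic or low count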
Numbers without * were called inactive; i = inactive; u = inconclusive; x = not tested or not shown; + = active, no number. Hits are enriched below; roughly 2% of the tested compounds scored in any of these assays.

SMILES | Dynein transport | INS promoter inh | Autophagy mod | Insulin prom up
CC(=O)Nc1ccc(Nc2cc(-c3ccccc3)nc3ncnn23)cc1 | -1.2 | -14 | i | 0.23
COc1ccc(NC(=O)c2ccc(C(=O)c3ccccc3)o2)cc1 | -0.78 | 90* | i | 0.62
Cc1ncsc1CCC(=O)N1CCCC(C(=O)c2ccc3c(c2)OCO3)C1 (stereo not drawn) | 0.77 | x | i | -0.82
Cc1ccc(C(=O)c2oc3ccccc3c2NC(=O)c2cc(-c3cc(C)ccc3O)n[nH]2)cc1 | 0.99 | x | x | -0.58
COc1ccc(C(=O)NNC2=Nc3cccc4cccc2c34)cc1 | -0.56 | -40 | + | -0.15
CC(=O)Nc1nc(N2C(=O)c3ccccc3C2=O)n(-c2ccccc2)n1 | -0.64 | 76* | i | 0.48
O=C(O)c1ccc(S(=O)(=O)c2ccc3c(c2)C(=O)N(NC(=O)c2cccnc2)C3=O)cc1 | 1 | x | x | 0
CC1(C)Cc2c(ccc3ccccc23)C(c2cc3ccccc3oc2=O)=N1 | -0.31 | 17 | i | 4.2*
OCCC1CN(Cc2cnc(-c3cccc4ccccc34)nc2)CCN1C1CCCCC1 (stereo not drawn) | 0.11 | x | + | x
COC(=O)c1cc(C)ccc1OCc1ccc([N+](=O)[O-])cc1 | 0.0078 | x | x | 0.44
O=C(Nc1cccc([N+](=O)[O-])c1)c1ccc2ccccc2c1O | -0.19 | x | x | -2.1
Cn1c(N)c(C(=O)Nc2c(Cl)cccc2Cl)sc1=S | -0.58 | x | x | -0.25
COc1ccc(S(=O)(=O)c2ccc(OCC3CO3)cc2)cc1 (stereo not drawn) | -1 | x | i | -0.35
Cc1cccc(S(=O)(=O)Nc2ccc(C)c3c2OC(C)(C)C3)c1 | -0.0079 | -4 | + | -0.82
CCOc1ccc(CN2CCN(Cc3nc4c(s3)CCCC4)CC2CCO)cc1 (stereo not drawn) | 0.83 | x | i | -0.41
COc1ccc2o/c(=N/NC(=S)Nc3ccccc3)c(C(N)=O)cc2c1 | -0.51 | x | + | -0.25
N#C/C(N)=C(/C#N)N=Cc1cccc(Cl)c1 | -0.17 | x | x | 1.6
O=C1C(Cl)=C(Nc2ccccc2)C(=O)c2ccccc21 | -0.77 | -386 | i | u
Nc1cc(=O)[nH]c(=S)n1-c1cccc(C(F)(F)F)c1 | 2.4 | 60* | i | 1.4
Cc1c(Cl)cn2c(=O)cc(CN3CCN(c4ccc(F)cc4)CC3)nc2c1Cl | 0.66 | x | i | -0.21
Nc1c(-c2cccc([N+](=O)[O-])c2)nc2ccccn12 | -0.66 | 69* | i | 0.61
O=C(/C=C/Sc1ccccc1)c1ccc(Cl)cc1 | -2.7 | 7 | i | 0.2
Cc1ccc(NC(=O)CN(C)S(=O)(=O)c2cccs2)cc1F | 0.71 | 74* | i | 0.01
CCSc1nc(N)c2c(C)c(C)sc2n1 | 1.1 | 78* | i | x
CN1CCN(C(=O)CN(C)S(=O)(=O)c2ccc3ccccc3c2)CC1 | 0.85 | 56 | + | -1.8
SMILES | Dynein transport | INS promoter inh | Autophagy mod | Insulin prom up
CCOC(=O)C1(C)C=C(Nc2ccc(OCC)cc2)C(=O)N1c1ccccc1 (stereo not drawn) | 0.052 | x | i | -0.89
COc1ccc(N2CCN(C(=O)c3cccnc3)CC2)c([N+](=O)[O-])c1 | -0.63 | x | i | 0.18
COc1cc(OC)c(/C=N/NC(=O)c2ccc(Cn3nc([N+](=O)[O-])cc3C)cc2)c(OC)c1 | 0.39 | x | x | -0.08
CC(=O)Nc1ccc(Nc2cc(C)nc3c(-c4ccccc4)cnn23)cc1 | 0.035 | 75* | i | -0.42
CCOc1c(Cl)cc(CNCC(C)C)cc1OC | 0.58 | x | i | x
CC1=[N+](C)c2c(ccc3cccnc23)C1(C)C | 0.36 | x | i | 0.45
CC(C)(C)c1cc(CCC(=O)NN)cc(C(C)(C)C)c1O | -0.96 | x | i | -0.72
COc1ccc(NC(=O)c2cccnc2Nc2ccc(OC)cc2)cc1 | 0.093 | 74* | i | 0.59
Cc1cc(C)c2[nH]c(=O)c(CN(CC3CCCO3)S(=O)(=O)c3ccc4c(c3)OCCO4)cc2c1 (stereo not drawn) | 0.9 | 24 | i | -0.32
CN(C)c1nc(NCc2ccccc2)nc(SCC(=O)Nc2ccccc2)n1 | -0.11 | x | i | -0.09
O=C(CNC(=S)N(Cc1ccccc1)Cc1ccccc1F)NCCc1ccc(Cl)cc1 | 2.2 | 33 | i | -1.6
COC(=O)c1cnn(-c2ccccc2)c1/C=N/NC(=S)Nc1ccc(Cl)cc1 | -0.3 | x | x | -0.78
CCN1CCN(CCNC(=O)c2ccc3c(c2)N(Cc2ccc(F)cc2)C(=O)/C(=C/c2ccccc2)S3)CC1 | -4.7 | 0 | i | -1.4
N#Cc1cc2c(nc1S(=O)(=O)Cc1ccccc1)CCCC2 | -1.6 | x | i | 0.4
CSc1nc2ccccc2cc1/C=C(\C#N)c1ccc(Cl)c(Cl)c1 | -6.7 | -31 | + | -0.14
O=C(NCc1cccs1)C(=O)c1cn(CC(=O)N2CCCC2)c2ccccc12 | -0.13 | -69 | i | 0.01
CCC(=O)Nc1ccc(S(=O)(=O)Nc2cc(C)on2)cc1 | 0.11 | 41 | i | x
CCC(C)(C)c1ccc(OCCCC[n+]2ccccc2)c(C(C)(C)CC)c1 | -3.7* | -56 | i | u
CCC(C)(C)n1nnnc1C(c1cc2cc(C)cc(C)c2[nH]c1=O)N1CCN(Cc2ccc3c(c2)OCO3)CC1 (stereo not drawn) | -0.35 | 50 | + | x
CC1(C)Cn2c(nnc2-c2cccc(O)c2)S1 | -0.36 | 91* | i | -0.07
CCCn1cnc2cc(NC(=O)c3cccs3)ccc21 | 2.2 | x | i | -0.19
COc1ccc(COc2cc(-c3cccc(OC)c3)nc3ccc(NC(=O)c4cccnc4)cc23)cc1 | 0.56 | 15 | + | x
c1ccc(Cn2nnc3c(N4CCc5ccccc5C4)ncnc32)cc1 | -0.53 | 82* | i | -0.42
COc1cc(Cl)c(C)cc1NC(=O)CN(C)Cc1cccc(OC)c1OC | -0.12 | x | i | 3.4*
Cc1cc(C)nc(Nc2ccc(C(=O)O)cc2)n1 | 0.32 | 20 | i | -0.82
SMILES | Dynein transport | INS promoter inh | Autophagy mod | Insulin prom up
CC(C)CC(C(=O)NC1CCCC1)N(Cc1ccc2c(c1)OCO2)C(=O)c1snc(C(N)=O)c1N (stereo not drawn) | 0.18 | x | i | -0.59
Cc1ccccc1OCc1n[nH]c(=S)n1Cc1ccccc1 | -0.02 | 0 | + | -0.04
Cc1ccccc1OCCNc1cc(N2CC(C)NC(C)C2)ccc1[N+](=O)[O-] (stereo not drawn) | 0.26 | x | + | -1.1
COc1ccc(Cn2nnc3c(=O)[nH]c(C(=O)NCCc4ccc(F)cc4)nc32)cc1OC | 0.55 | 90* | i | 1.9
C=CCN(Cc1cn(C)nc1-c1cccc(Cl)c1)C1CCS(=O)(=O)C1 (stereo not drawn) | -0.8 | x | i | 0.66
COc1ccccc1NC(=O)c1cc2ccccc2o/c1=N\O | x | x | x | 0.87
COc1ccc(N(C)S(=O)(=O)c2cccc(C(=O)Nc3nc4ccccc4[nH]3)c2)cc1 | -0.51 | 71* | i | -3.1
C#CCOCCOCCOCCNc1nc(N2CCN(C(=O)[C@H](CCC(=O)O)n3cc(C(N)CO)nn3)CC2)nc(N2CCN(C(=O)[C@H](CCC(=O)O)n3cc(C(N)[C@H](C)CC)nn3)CC2)n1 (stereo partly drawn) | 1.1 | x | i | -0.91
Cc1cc(N)n2ncc(-c3cccc(Br)c3)c2n1 | 0.67 | 93* | i | -0.69
CCc1nnc(NC(=O)c2ccc(S(=O)(=O)N3CCOCC3)cc2)s1 | 2.4 | x | i | -0.18
